Lmaj promast: reduces viability of Leishmania major promastigotes. resazurin fluorescence viability. inhibition, % at 10 µM. 200,000 compounds, 9% hits. AID 1063; in the data active means inhibition above about 50%;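 further: promastigotes grown with compound for 44 hours at 28 °C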
PTEN del growth: suppresses growth of cells with PTEN deletion; viability, % at 10 µM; 140,000 compounds, 1.2% hits; HCT116 PTEN-null viability, CellTiter-Glo, 60 h; active compounds read low;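 active means viability at or below a set limit, 4 SD under the median of all tested compounds, cut at about 3.7% in these data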;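 further: PTEN knockout HCT116 line with beta catenin targeted HCT116 as companion control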
TNAP act hiacc: TNAP (human) activation, high acceptor | P05186 | purified TNAP, CDP-star luminescence, 1 M DEA, 30 min; active compounds read high; 0 = EDTA background, 1 = DMSO-only activity | activation factor at 20 µM | 200,000 tested, under 10 active | AID 1136;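 active means activation factor at least 2 at 20 µM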
Target sequence (P05186 whole entry, looked up): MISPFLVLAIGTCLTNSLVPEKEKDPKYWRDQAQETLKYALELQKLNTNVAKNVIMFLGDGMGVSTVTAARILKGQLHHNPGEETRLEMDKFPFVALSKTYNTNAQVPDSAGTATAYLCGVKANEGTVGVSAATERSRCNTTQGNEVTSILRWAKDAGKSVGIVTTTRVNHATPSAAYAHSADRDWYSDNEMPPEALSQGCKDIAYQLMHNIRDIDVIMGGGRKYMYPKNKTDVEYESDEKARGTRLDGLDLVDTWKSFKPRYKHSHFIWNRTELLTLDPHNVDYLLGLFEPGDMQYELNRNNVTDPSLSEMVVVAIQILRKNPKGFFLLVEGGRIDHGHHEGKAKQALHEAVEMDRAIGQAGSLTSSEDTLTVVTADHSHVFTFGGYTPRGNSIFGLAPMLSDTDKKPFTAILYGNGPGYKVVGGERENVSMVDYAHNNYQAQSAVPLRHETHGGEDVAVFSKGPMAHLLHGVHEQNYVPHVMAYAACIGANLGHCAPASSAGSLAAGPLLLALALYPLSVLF
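Measured by: Luminescent substrate turnover signal | Test system: Human TNAP | Input: TNAP 1/800 final | Dosing: 20 µM single point | Schedule: 30 min, room temperature | Controls: EDTA wells as negative control, DMSO wells as positive control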
TNAP inh noacc: TNAP (human) inhibition, acceptor-free conditions | AID 1012 | P05186 | inhibition, % at 20 µM | purified TNAP, CDP-star luminescence, 30 min | 200,000 compounds, 0.26% hits;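 active means tissue-nonspecific alkaline phosphatase inhibition above about 50% at 20 µM in the single-dose screen, limit read from the data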;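 further: 0% = DMSO negative control and 100% = EDTA positive control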
TNAP inh hi DEA: blocks human TNAP under high phosphate acceptor concentration; P05186; purified TNAP, CDP-star luminescence, 1 M DEA; inhibition, % at 20 µM; 200,000 compounds, 0.03% hits;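 active means over 50% inhibition of tissue-nonspecific alkaline phosphatase at 20 µM in the single-dose screen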;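 further: plate controls were DMSO wells for no effect and EDTA-quenched wells as full inhibition for full effect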
HCT116 bCat-KO: beta-catenin-lacking colon tumor cell growth suppression; HCT116 beta-catenin knockout viability, CellTiter-Glo, 60 h; active compounds read low; viability, % at 10 µM; 140,000 compounds, 1.5% hits; AID 818;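 active means viability at or under a set limit, the compound median less 4 SD, cut at about 6% in these data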;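 further: 0% = Hyamine 1622 control at 20 µM and 100% = untreated cell control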
* hit, by the source's call; nt = no result given. A selection: hits, their analogues and other compounds. The true share with any hit is near 9.6%.

SMILES	Lmaj promast	PTEN del growth	TNAP act hiacc	TNAP inh noacc	TNAP inh hi DEA	HCT116 bCat-KO
O=C(CC(=O)c1ccccc1O)c1ccc(F)cc1	97*	46	1	-4	-2	54
CC1(C)CCCC(C)(C)N1CC(O)COCCOc1ccc(Br)cc1 (centres undefined)	4	68	1	-8	2	77
CC(C)c1onc(C(=O)NC(C)c2ccccc2)c1[N+](=O)[O-] (centres undefined)	2	nt	1	0	0	nt
COc1ccc(CNCCC(c2ccccc2)C2CCOC(C)(C)C2)cc1 (centres undefined)	91*	nt	1	-2	-3	nt
Cn1c(N=NC(=O)c2ccccc2)c(O)c2ccccc21	5	92	0.8	10	16	91
Cc1ccc(S(=O)(=O)Nc2ccc(O)c3ncccc23)cc1	99*	nt	1	-19	2	nt
Cc1ccc(CN=C(N)Nc2nc(C)cc(C)n2)cc1	35	nt	1.1	-13	-6	nt
Cc1oc2ccc(NS(=O)(=O)c3ccccc3)cc2c1C(=O)Nc1ccccc1	-1	91	1	-15	0	96
Cc1cc(N2CCCN(C)CC2)nc2cc(Cl)ccc12	80*	52	1	-8	-4	57
COC(=O)N/N=C/c1cn(Cc2ccccc2Cl)c2ccccc12	75*	65	1	-10	-3	56
COc1ccc(C(=O)N2CCCC(c3nc(-c4ccc(OC)c(OC)c4)no3)C2)c(OC)c1 (centres undefined)	87*	81	1	-4	-1	87
COc1ccc2[nH]c3c(Cl)ncnc3c2c1	10	9	1	0	4	5.7*
C=CCc1cccc(C2Nc3ccccc3C(=O)N2O)c1O (centres undefined)	-8	58	1	-7	-5	64
Cn1c(=O)c2c(nc(-n3ccnc3)n2Cc2ccc(Cl)cc2Cl)n(C)c1=O	84*	86	1	-7	-2	97
Cc1cccc(NC(c2ccc(C)s2)c2ccc3ccc(C)nc3c2O)n1 (centres undefined)	37	1.7*	1.1	-20	-10	2.4*
COCCCNCCCCSc1ccc(Cl)cc1	95*	69	1	-10	1	75
COc1ccccc1NC(=O)CN(c1ccc(C23CC4CC(CC(C4)C2)C3)cc1)S(C)(=O)=O	79*	34	1	-6	-5	22
CC(C)Cc1cc(C(=O)N2CCCC(CCC(=O)N(C)CCc3ccccn3)C2)no1 (centres undefined)	20	nt	1	-5	-4	nt
CCOC(=O)c1cnc2ccc(OCC)cc2c1NCc1ccccc1	98*	28	1	23	0	20
Cc1ccc(Cl)cc1N1CCN(c2cccc[n+]2C)CC1	74*	52	1	-15	-3	57
COc1cc(/C=N/n2nnnc2Nc2ccccc2)cc(OC)c1OC	10	72	1	-4	5	87
CCN1CCN(c2nc(N)c([N+](=O)[O-])c(Nc3cccc(C)c3)n2)CC1	100*	67	1	-3	-4	62
O=[N+]([O-])c1cccc(-c2n[nH]c(=S)n2-c2ccc(Br)cc2)c1	13	nt	1.1	-28	-6	nt
Brc1ccccc1OCCCCn1cnc2ccccc21	19	nt	1.1	-10	-8	nt
O=C(Nc1ccc(C(O)(C(F)(F)F)C(F)(F)F)cc1)c1ccc(Cl)c([N+](=O)[O-])c1	53*	1.8*	1	-5	-1	1.6*
SMILES	Lmaj promast	PTEN del growth	TNAP act hiacc	TNAP inh noacc	TNAP inh hi DEA	HCT116 bCat-KO
CCOc1ccc2nc(N/C(N)=N/C(=S)Nc3ccc(OC)cc3)nc(C)c2c1	72*	nt	1	-6	1	nt
c1ccc2c(c1)NCCS2	1	nt	1	-3	-5	nt
Cc1ccc(-c2cc(C(=O)N/N=C/c3cccnc3)n[nH]2)o1	3	92	1	71*	-1	97
O=C(/C=C/NNC(=O)c1ccccc1)c1ccc([N+](=O)[O-])cc1	79*	nt	0.7	13	32	nt
COc1ccc(S(=O)(=O)CCC(=O)Nc2ccc(OC)cc2OC)cc1	-4	92	1	-10	-1	92
CCC(=O)N1CCN(CCN=CC2=C(O)CC(c3ccc(OC)cc3)CC2=O)CC1 (centres undefined)	-3	106	1	-10	0	97
Cc1csc(NC(=O)CCNC(=O)c2ccc([N+](=O)[O-])cc2)n1	5	92	1	-10	-3	91
Cc1cccc(C(=O)NC(=S)Nc2ccc(S(=O)(=O)N(C)c3ccccc3)cc2)c1	100*	87	1	3	1	94
Cc1cc(C)cc(NC(=O)c2ccc([N+](=O)[O-])o2)c1	100*	nt	1	-9	0	nt
CCCN(Cc1ccc(N(C)C)cc1)CC1CC1	13	81	0.9	22	5	91
O=C(Nc1cccc(Cl)c1N1CCCC1)c1ccc(Br)o1	-3	81	1	-4	0	70
Cc1ccccc1-n1nc(C)c2cc(C(=O)N3CCN(S(=O)(=O)c4ccccc4)CC3)sc21	nt	nt	1	-7	-3	nt
O=[N+]([O-])c1ccc(C(=S)N2CCC(Cc3ccccc3)CC2)cc1	-5	72	1	-8	-2	70
CN(C)CCN1C(=O)NC(C)(c2ccc([N+](=O)[O-])cc2)C1=O (centres undefined)	-7	nt	1	-2	0	nt
CCOC(=O)c1c(C)oc2ccc(OC(=O)c3cccs3)cc12	-5	94	1	2	-3	96
O=C(Nc1cccc(-c2cn3cccnc3n2)c1)c1ccc2c(c1)OCO2	98*	101	1	-6	1	105
CCn1c(=N)n(CC(O)c2ccccc2)c2ccccc21 (centres undefined)	12	84	1.1	-3	-6	81
Cc1ccc(Nc2c([N+](=O)[O-])cc(C(=O)N3CC(=O)Nc4ccccc43)cc2[N+](=O)[O-])c(C)c1	88*	72	0.9	2	7	81
COc1cccc(NC(=O)CN2C(=O)NC(C)(CC(C)C)C2=O)c1 (centres undefined)	-3	nt	1	-7	-1	nt
O=C(CSc1nncs1)Nc1ccc(S(=O)(=O)N2CCCC2)cc1	-4	nt	1	-11	-1	nt
Cc1ccc(NS(=O)(=O)c2ccc(OCC(=O)Nc3cccc([N+](=O)[O-])c3)c(C)c2)cc1	100*	10	1.1	-10	-6	10
S=C(Nc1ccc(Cl)cc1)c1nc2ccccc2[nH]1	88*	15	1	-80	0	15
Cn1c(-c2cccc([N+](=O)[O-])c2)cnc1NCc1cccc([N+](=O)[O-])c1	33	nt	1	3	1	nt
Cc1nonc1C(=O)N/N=C/c1cccc(O)c1	-6	98	1	-7	2	98
CN(C)CC(C)(C)CNC(=S)NCc1ccc2c(c1)OCO2	-2	93	1.1	2	-6	93

Source: PubChem
